Assays:
Plasmodium berghei [1] = test: Antimalarial activity against Plasmodium berghei infected in Swiss Webster mouse assessed as mouse survival rate at 100 mg/kg administered once daily via oral gavage for 4 consecutive days beginning 1 hr after infection measured on day 6 post infection relative to control; format: functional
In short: (§1)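 Mice given an intraperitoneal injection of P. berghei-infected erythrocytes taken from a previously infected animal. Oral dosing once daily for 4 consecutive days, starting 1 h after infection. Vehicle: polyethylene glycol 300/propylene glycol/water (weight ratio 55/25/20). Percent survival recorded daily from day 4 to day 20. Chloroquine 30 mg/kg and vehicle-only groups served as controls.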

Plasmodium berghei [2] = test: Antimalarial activity against Plasmodium berghei infected in Swiss Webster mouse assessed as mouse survival rate at 11 mg/kg administered once daily via oral gavage for 4 consecutive days beginning 1 hr after infection measured on day 7 post infection relative to control; format: functional
In short: (§2)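 P. berghei-infected erythrocytes taken from a previously infected mouse were injected intraperitoneally. Oral dosing, once daily for 4 consecutive days, began 1 h after infection, in polyethylene glycol 300/propylene glycol/water (55/25/20 by weight). Chloroquine at 30 mg/kg was the positive control, with a vehicle-only group. Percent survival was recorded daily from day 4 to day 20.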

Plasmodium berghei [3] = test: Antimalarial activity against Plasmodium berghei infected in Swiss Webster mouse assessed as mouse survival rate at 33 mg/kg administered once daily via oral gavage for 4 consecutive days beginning 1 hr after infection measured on day 8 post infection relative to control; format: functional; in short: as §2
[4] = Volume of distribution at steady state in CD1 mouse at 5 mg/kg, iv by HPLC/MS analysis; format: ADME, organism-based; settings: in vivo, read-out: Vdss
In short: (§3)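 Female CD-1 mice, male SD rats or beagle dogs given 5 mg/kg by iv injection or oral gavage. Formulation was PEG300/propylene glycol/water 55/25/20, pH 6. Blood samples analysed by HPLC–MS/MS; parameters include AUC0-inf extrapolated to infinity and terminal half-life.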

Plasmodium berghei [5] = test: Antimalarial activity against Plasmodium berghei infected in Swiss Webster mouse assessed as mouse survival rate at 33 mg/kg administered once daily via oral gavage for 4 consecutive days beginning 1 hr after infection measured on day 7 post infection relative to control; format: functional; in short: as §2
Plasmodium berghei [6] = test: Antimalarial activity against Plasmodium berghei infected in Swiss Webster mouse assessed as mouse survival rate at 100 mg/kg administered once daily via oral gavage for 4 consecutive days beginning 1 hr after infection measured on day 5 post infection relative to control; format: functional; in short: as §1
[7] = Terminal half life in CD1 mouse at 5 mg/kg, iv by HPLC/MS analysis; format: ADME, organism-based; settings: in vivo, read-out: beta t1/2 (converted); in short: as §3
Plasmodium berghei [8] = test: Antimalarial activity against Plasmodium berghei infected in Swiss Webster mouse assessed as mouse survival rate at 33 mg/kg administered once daily via oral gavage for 4 consecutive days beginning 1 hr after infection measured on day 5 post infection relative to control; format: functional; in short: as §2
Plasmodium berghei [9] = test: Antimalarial activity against Plasmodium berghei infected in Swiss Webster mouse assessed as mouse survival rate at 11 mg/kg administered once daily via oral gavage for 4 consecutive days beginning 1 hr after infection measured on day 6 post infection relative to control; format: functional; in short: as §2
[10] = Clearance in CD1 mouse at 5 mg/kg, iv by HPLC/MS analysis; format: ADME, organism-based; settings: in vivo
In short: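 Female CD-1 mice, male SD rats and beagle dogs received 5 mg/kg either iv or by oral gavage. Vehicle was PEG 300/propylene glycol/water (55/25/20, pH 6). Blood was sampled and drug measured by HPLC-MS/MS.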

Plasmodium berghei [11] = test: Antimalarial activity against Plasmodium berghei infected in Swiss Webster mouse assessed as mouse survival rate at 100 mg/kg administered once daily via oral gavage for 4 consecutive days beginning 1 hr after infection measured on day 8 post infection relative to control; format: functional; in short: as §1
Plasmodium berghei [12] = test: Antimalarial activity against Plasmodium berghei infected in Swiss Webster mouse assessed as mouse survival rate at 11 mg/kg administered once daily via oral gavage for 4 consecutive days beginning 1 hr after infection measured on day 8 post infection relative to control; format: functional; in short: as §2
Plasmodium berghei [13] = test: Antimalarial activity against Plasmodium berghei infected in Swiss Webster mouse assessed as mouse survival rate at 11 mg/kg administered once daily via oral gavage for 4 consecutive days beginning 1 hr after infection measured on day 5 post infection relative to control; format: functional; in short: as §2
Plasmodium berghei [14] = test: Antimalarial activity against Plasmodium berghei infected in Swiss Webster mouse assessed as mouse survival rate at 33 mg/kg administered once daily via oral gavage for 4 consecutive days beginning 1 hr after infection measured on day 6 post infection relative to control; format: functional; in short: as §2
Plasmodium falciparum = test: Antimalarial activity against chloroquine-resistant Plasmodium falciparum W2 infected in human erythrocytes after 48 hrs by YOYO-1 dye based flow cytometric analysis; format: functional, cell-based; settings: W2, 48 h
In short: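 P. falciparum W2 cultures were exposed to the compound for 48 h, with artemisinin and chloroquine as reference controls. IC50 was taken from two independent replicates.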

Plasmodium berghei [15] = test: Antimalarial activity against Plasmodium berghei infected in Swiss Webster mouse assessed as mouse survival rate at 100 mg/kg administered once daily via oral gavage for 4 consecutive days beginning 1 hr after infection measured on day 7 post infection relative to control; format: functional; in short: as §1
[16] = Metabolic stability in rat hepatocytes at 22 uM after 44 hrs; format: ADME, cell-based, Hepatocyte
Plasmodium berghei [17] = test: Antimalarial activity against Plasmodium berghei infected in Swiss Webster mouse assessed as mouse survival rate at 3.7 mg/kg administered once daily via oral gavage for 4 consecutive days beginning 1 hr after infection measured on day 4 post infection relative to control; format: functional; in short: as §2
Plasmodium berghei [18] = test: Antimalarial activity against Plasmodium berghei infected in Swiss Webster mouse assessed as mouse survival rate at 0.1 mg/kg administered once daily via oral gavage for 4 consecutive days beginning 1 hr after infection measured on day 6 post infection relative to control; format: functional; in short: as §1
Plasmodium berghei [19] = test: Antimalarial activity against Plasmodium berghei infected in Swiss Webster mouse assessed as mouse survival rate at 33 mg/kg administered once daily via oral gavage for 4 consecutive days beginning 1 hr after infection measured on day 9 post infection relative to control; format: functional; in short: as §2
Plasmodium berghei [20] = test: Antimalarial activity against Plasmodium berghei infected in Swiss Webster mouse assessed as mouse survival rate at 0.4 mg/kg administered once daily via oral gavage for 4 consecutive days beginning 1 hr after infection measured on day 7 post infection relative to control; format: functional; in short: as §1
Plasmodium berghei [21] = test: Antimalarial activity against Plasmodium berghei infected in Swiss Webster mouse assessed as mouse survival rate at 3.7 mg/kg administered once daily via oral gavage for 4 consecutive days beginning 1 hr after infection measured on day 7 post infection relative to control; format: functional; in short: as §2
Plasmodium berghei [22] = test: Antimalarial activity against Plasmodium berghei infected in Swiss Webster mouse assessed as mouse survival rate at 0.4 mg/kg administered once daily via oral gavage for 4 consecutive days beginning 1 hr after infection measured on day 6 post infection relative to control; format: functional; in short: as §1
Plasmodium berghei [23] = test: Antimalarial activity against Plasmodium berghei infected in Swiss Webster mouse assessed as mouse survival rate at 0.4 mg/kg administered once daily via oral gavage for 4 consecutive days beginning 1 hr after infection measured on day 4 post infection relative to control; format: functional; in short: as §1
Plasmodium berghei [24] = test: Antimalarial activity against Plasmodium berghei infected in Swiss Webster mouse assessed as mouse survival rate at 100 mg/kg administered once daily via oral gavage for 4 consecutive days beginning 1 hr after infection measured on day 14 post infection relative to control; format: functional; in short: as §1

Compound | survival at 100 mg/kg (Plasmodium berghei [1]) [%] | survival at 11 mg/kg (Plasmodium berghei [2]) [%] | survival at 33 mg/kg (Plasmodium berghei [3]) [%] | Vd [4] [L/kg] | survival at 33 mg/kg (Plasmodium berghei [5]) [%] | survival at 100 mg/kg (Plasmodium berghei [6]) [%] | half-life [7] [h] | survival at 33 mg/kg (Plasmodium berghei [8]) [%] | survival at 11 mg/kg (Plasmodium berghei [9]) [%] | clearance [10] [mL/min/kg] | survival at 100 mg/kg (Plasmodium berghei [11]) [%] | survival at 11 mg/kg (Plasmodium berghei [12]) [%] | survival at 11 mg/kg (Plasmodium berghei [13]) [%] | survival at 33 mg/kg (Plasmodium berghei [14]) [%] | IC50 (Plasmodium falciparum) [nM] | survival at 100 mg/kg (Plasmodium berghei [15]) [%] | other results
Cc1c(Oc2cnc(C(=O)NC(C)CO)cn2)ccc2c1B(O)OC2 (stereo unspecified) | 100 | 40 | 0 | 0.603 | 100 | 100 | 3.1 | 100 | 40 | 2.13 | 100 | 0 | 40 | 100 | 342 | 100 | –
Cc1c(Oc2cnc(C(=O)N3CC(C)(O)C3)cn2)ccc2c1B(O)OC2 | 100 | 100 | 100 | 0.888 | 100 | 100 | 7.1 | 100 | 100 | 4.07 | 100 | 100 | 100 | 100 | 32.6 | 100 | Stability [16]: Stable; survival at 3.7 mg/kg (Plasmodium berghei [17]): 100%; survival at 0.1 mg/kg (Plasmodium berghei [18]): 100%; survival at 33 mg/kg (Plasmodium berghei [19]): 100%; survival at 0.4 mg/kg (Plasmodium berghei [20]): 0%; survival at 3.7 mg/kg (Plasmodium berghei [21]): 60%; survival at 0.4 mg/kg (Plasmodium berghei [22]): 100%; survival at 0.4 mg/kg (Plasmodium berghei [23]): 100%; survival at 100 mg/kg (Plasmodium berghei [24]): 60%

Reference: ChEMBL document CHEMBL4038305, “Benzoxaborole Antimalarial Agents. Part 5. Lead Optimization of Novel Amide Pyrazinyloxy Benzoxaboroles and Identification of a Preclinical Candidate” (J Med Chem, 2017)
